Source: ChEMBL document CHEMBL2429865, “Withaferin A, a steroidal lactone from Withania somnifera, induces mitotic catastrophe and growth arrest in prostate cancer cells” (2013)
Calls of active or inactive are those of the source. No cut-off for these calls is given here.

How the values were obtained:
[1] = tested on: DU-145; assay: Cell cycle arrest in human DU145 cells assessed as accumulation at G2/M phase at 1 uM after 8 hrs by propidium iodide staining-based flow cytometry; type: functional
[2] = tested on: PC-3; assay: Cell cycle arrest in human PC3 cells assessed as accumulation at G2/M phase at 1 uM after 8 hrs by propidium iodide staining-based flow cytometry; type: functional
[3] = molecular target: Tubulin alpha (Homo sapiens) (UniProt P0DPH7+P68366+Q71U36+P68363+Q9BQE3+Q6PEY2+A6NHL2+Q9NY65); assay: Inhibition of tubulin-alpha (unknown origin) polymerization by fluorescence-based assay; type: protein assay; settings: TDE = time-dependent effect
[4] = tested on: PC-3; assay: Mitotic arrest in human PC3 cells assessed as distorted spindles and curving microtubule array by DAPI staining-based confocal microscopic analysis; type: functional, cell-based
Method in brief: (§1)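 PC-3 cells on coverslips are grown to 60% confluence and treated for 24 h. They are fixed in 4% paraformaldehyde for 20 min at room temperature, permeabilized with 0.2% Triton X-100 for 20 min, and immunostained for pH3 (Ser10), Aurora B or α-tubulin with Alexa Fluor secondaries, rhodamine-phalloidin and DAPI. Imaging is by laser scanning confocal microscopy.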

[5] = tested on: PC-3; assay: Mitotic arrest in human PC3 cells assessed as defect in depolymerization of tubulin-alpha by DAPI staining-based confocal microscopic analysis; type: functional, cell-based; method in brief: as §1
[6] = tested on: PC-3; assay: Mitotic arrest in human PC3 cells assessed as accumulation of phosphorylated histone H3 in nucleus by DAPI staining-based confocal microscopic analysis; type: functional, cell-based; method in brief: as §1
[7] = tested on: PC-3; assay: Mitotic arrest in human PC3 cells assessed as punctate distribution of Aurora B in centromeric region of chromosomes by DAPI staining-based confocal microscopic analysis; type: functional, cell-based; method in brief: as §1
[8] = molecular target: Aurora kinase B (Homo sapiens) (UniProt Q96GD4); assay: Induction of Aurora B-mediated histone H3 phosphorylation at Ser10 in human PC3 cells after 12 to 48 hrs by Western blotting analysis; type: cell-based; settings: PC-3
Aurora kinase B (Homo sapiens), sequence (Q96GD4 whole entry): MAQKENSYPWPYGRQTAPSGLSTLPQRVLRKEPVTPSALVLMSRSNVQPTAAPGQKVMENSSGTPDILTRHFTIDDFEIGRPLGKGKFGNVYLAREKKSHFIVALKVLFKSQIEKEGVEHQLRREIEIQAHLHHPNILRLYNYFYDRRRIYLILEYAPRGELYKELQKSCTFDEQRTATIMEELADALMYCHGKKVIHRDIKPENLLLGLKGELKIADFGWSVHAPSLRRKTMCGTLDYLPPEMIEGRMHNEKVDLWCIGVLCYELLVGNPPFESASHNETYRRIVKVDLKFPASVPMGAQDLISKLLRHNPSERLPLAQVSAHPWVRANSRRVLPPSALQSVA

[9] = tested on: PC-3; assay: Upregulation of Aurora B protein expression in human PC3 cells at IC50 after 12 to 48 hrs by Western blotting analysis; type: functional, cell-based
[10] = tested on: PC-3; assay: Effect on 14-3-3 protein expression in human PC3 cells at IC50 after 12 to 48 hrs by Western blotting analysis; type: functional, cell-based
[11] = molecular target: Cyclin-dependent kinase 1/cyclin B1 (Homo sapiens) (UniProt P06493+P14635); assay: Activation of Cdc2/cyclin B in human PC3 cells; type: cell-based; settings: PC-3
Cyclin-dependent kinase 1/cyclin B1 (Homo sapiens), sequence (P06493 whole entry, looked up): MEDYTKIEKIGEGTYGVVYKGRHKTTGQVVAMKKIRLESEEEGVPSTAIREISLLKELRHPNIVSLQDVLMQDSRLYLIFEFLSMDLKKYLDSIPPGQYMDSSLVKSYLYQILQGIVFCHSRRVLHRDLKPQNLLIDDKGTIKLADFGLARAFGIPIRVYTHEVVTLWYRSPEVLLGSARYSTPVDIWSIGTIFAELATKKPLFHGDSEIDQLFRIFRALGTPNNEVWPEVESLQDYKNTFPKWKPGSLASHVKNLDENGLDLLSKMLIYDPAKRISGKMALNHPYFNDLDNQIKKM
Cyclin-dependent kinase 1/cyclin B1 (Homo sapiens), sequence (P14635 whole entry, looked up): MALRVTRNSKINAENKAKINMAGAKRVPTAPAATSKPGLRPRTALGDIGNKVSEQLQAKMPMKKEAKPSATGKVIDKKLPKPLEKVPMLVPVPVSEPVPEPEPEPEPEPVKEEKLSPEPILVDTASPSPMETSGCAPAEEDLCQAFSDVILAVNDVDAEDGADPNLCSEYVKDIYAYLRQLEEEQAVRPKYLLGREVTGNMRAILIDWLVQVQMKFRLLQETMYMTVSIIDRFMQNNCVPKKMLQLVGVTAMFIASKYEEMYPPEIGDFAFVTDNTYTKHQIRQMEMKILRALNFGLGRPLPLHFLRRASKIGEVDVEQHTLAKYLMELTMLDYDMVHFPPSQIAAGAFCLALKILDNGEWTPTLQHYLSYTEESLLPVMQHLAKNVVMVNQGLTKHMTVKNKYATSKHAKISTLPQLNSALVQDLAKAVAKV
Method in brief: (§2)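 Lysates of vehicle- or drug-treated PC-3 cells are diluted in kinase buffer and added to wells precoated with recombinant Cdc25C substrate. Phosphorylation is started with Mg2+ and ATP. Phospho-Cdc25C Ser216 is detected with an HRP-conjugated antibody and TMB colour with stop reagent. The Cdc2-cyclin B1 line uses a parallel kit of the same format.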

[12] = molecular target: T1, Serine/threonine-protein kinase Chk1 (Homo sapiens) (UniProt O14757); assay: Activation of Chk1 in human PC3 cells assessed as phosphorylation of CDC25C at Ser216; type: cell-based; settings: PC-3; method in brief: as §2
T1 sequence (whole entry): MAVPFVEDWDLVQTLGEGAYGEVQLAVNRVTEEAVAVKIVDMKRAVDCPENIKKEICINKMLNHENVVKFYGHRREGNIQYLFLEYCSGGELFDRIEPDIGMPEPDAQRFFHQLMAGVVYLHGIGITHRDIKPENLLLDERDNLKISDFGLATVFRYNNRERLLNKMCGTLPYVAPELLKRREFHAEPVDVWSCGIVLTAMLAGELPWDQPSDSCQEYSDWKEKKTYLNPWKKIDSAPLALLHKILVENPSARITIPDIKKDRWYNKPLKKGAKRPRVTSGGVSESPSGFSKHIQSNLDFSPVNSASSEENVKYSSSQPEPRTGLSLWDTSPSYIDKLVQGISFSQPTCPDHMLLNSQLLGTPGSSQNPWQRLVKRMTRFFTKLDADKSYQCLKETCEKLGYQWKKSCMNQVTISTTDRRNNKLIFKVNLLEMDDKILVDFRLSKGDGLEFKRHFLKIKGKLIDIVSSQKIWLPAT

[13] = molecular target: Serine/threonine-protein kinase Chk2 (Homo sapiens) (UniProt O96017); assay: Reduction in CHK2 phosphorylation at Thr68 in human PC3 cells at IC50 after 12 to 48 hrs by Western blotting analysis; type: cell-based; settings: PC-3
Serine/threonine-protein kinase Chk2 (Homo sapiens), sequence (O96017 whole entry): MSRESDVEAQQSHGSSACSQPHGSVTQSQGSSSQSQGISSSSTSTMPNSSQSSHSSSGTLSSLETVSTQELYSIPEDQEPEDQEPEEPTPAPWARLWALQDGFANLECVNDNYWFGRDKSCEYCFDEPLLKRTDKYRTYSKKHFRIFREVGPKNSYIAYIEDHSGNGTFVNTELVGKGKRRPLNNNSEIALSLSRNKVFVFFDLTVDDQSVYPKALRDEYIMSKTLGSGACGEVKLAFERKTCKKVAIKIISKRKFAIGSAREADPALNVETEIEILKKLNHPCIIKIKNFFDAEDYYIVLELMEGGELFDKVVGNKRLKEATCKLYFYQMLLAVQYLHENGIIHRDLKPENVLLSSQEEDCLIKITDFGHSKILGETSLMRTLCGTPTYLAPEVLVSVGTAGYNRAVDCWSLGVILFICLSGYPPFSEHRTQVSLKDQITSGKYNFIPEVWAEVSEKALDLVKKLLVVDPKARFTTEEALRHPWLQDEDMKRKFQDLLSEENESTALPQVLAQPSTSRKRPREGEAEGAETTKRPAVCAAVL

[14] = molecular target: T1, Serine/threonine-protein kinase Chk1 (Homo sapiens); assay: Reduction in CHK1 phosphorylation at Ser345 in human PC3 cells at IC50 after 12 to 48 hrs by Western blotting analysis; type: cell-based; settings: PC-3
[15] = molecular target: Cyclin-dependent kinase 1 (Homo sapiens) (UniProt P06493); assay: Reduction in CDC2 phosphorylation at Tyr15 in human PC3 cell cytoplasm at 1 uM after 24 hrs by immunofluorescence assay; settings: PC-3
Cyclin-dependent kinase 1 (Homo sapiens), sequence (P06493 whole entry, looked up): as the sequence (P06493 whole entry, looked up) above
Method in brief: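 PC-3 cells on coverslips at 60% confluence are treated with drug or DMSO for 24 h. They are fixed in 4% paraformaldehyde, permeabilized with 0.2% Triton X-100, and immunostained for pCdc2 (Tyr15) with Alexa Fluor secondary and DAPI counterstain. Images are taken by fluorescence/confocal microscopy.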

[16] = tested on: PC-3; assay: Downregulation of Myt-1 protein expression in human PC3 cells at 1 uM after 12 to 48 hrs by Western blotting analysis; type: functional, cell-based
Method in brief: (§3)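 PC-3 cells are treated with 1 μM for various times. Lysates are made in M-PER buffer with protease inhibitor cocktail, and 25 μg protein is immunoblotted for pWee1 (Ser642), Wee1, pCdc2 (Tyr15), Cdc25C (Ser216) and Myt-1, with β-actin as loading control.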

[17] = molecular target: T2, M-phase inducer phosphatase 3 (Homo sapiens) (UniProt P30307); assay: Reduction in CDC25C phosphorylation at Ser216 in human PC3 cells at 1 uM after 12 to 24 hrs by Western blotting analysis; type: cell-based; settings: PC-3; method in brief: as §3
T2 sequence (whole entry): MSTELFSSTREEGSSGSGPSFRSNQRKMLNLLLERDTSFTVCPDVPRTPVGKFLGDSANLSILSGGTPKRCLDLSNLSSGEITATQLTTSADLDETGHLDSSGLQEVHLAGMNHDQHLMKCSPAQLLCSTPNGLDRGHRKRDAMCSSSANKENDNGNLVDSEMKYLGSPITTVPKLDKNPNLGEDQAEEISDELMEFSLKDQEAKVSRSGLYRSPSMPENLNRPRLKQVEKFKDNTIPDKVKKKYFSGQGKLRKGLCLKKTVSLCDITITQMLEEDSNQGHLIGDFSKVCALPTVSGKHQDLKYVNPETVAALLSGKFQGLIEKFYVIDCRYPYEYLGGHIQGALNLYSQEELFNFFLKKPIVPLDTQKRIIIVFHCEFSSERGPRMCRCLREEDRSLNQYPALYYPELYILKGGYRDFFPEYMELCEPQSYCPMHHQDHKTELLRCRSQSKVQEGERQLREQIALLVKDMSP

[18] = tested on: PC-3; assay: Upregulation of p21 protein expression in human PC3 cells at IC50 after 12 to 48 hrs by Western blotting analysis; type: functional, cell-based
[19] = tested on: PC-3; assay: Downregulation of cyclin B1 protein expression in human PC3 cells at IC50 after 12 to 48 hrs by Western blotting analysis; type: functional, cell-based
[20] = tested on: PC-3; assay: Downregulation of cyclin A2 protein expression in human PC3 cells at IC50 after 12 to 48 hrs by Western blotting analysis; type: functional, cell-based
[21] = tested on: PC-3; assay: Downregulation of cyclin E2 protein expression in human PC3 cells at IC50 after 12 to 48 hrs by Western blotting analysis; type: functional, cell-based
[22] = tested on: DU-145; assay: Induction of cell cycle arrest in human DU145 cells assessed as accumulation at G2/M phase at 1 uM after 48 hrs by propidium iodide staining-based flow cytometry (reference value: 22%); type: functional
[23] = tested on: DU-145; assay: Induction of cell cycle arrest in human DU145 cells assessed as accumulation at G2/M phase at 1 uM after 24 hrs by propidium iodide staining-based flow cytometry (reference value: 22%); type: functional
[24] = tested on: PC-3; assay: Induction of cell cycle arrest in human PC3 cells assessed as accumulation at G2/M phase at 1 uM after 48 hrs by propidium iodide staining-based flow cytometry (reference value: 25.3%); type: functional
[25] = tested on: DU-145; assay: Growth inhibition of human DU145 cells assessed as loss of cell viability after 24 hrs by trypan blue exclusion assay; type: functional, cell-based
Method in brief: (§4)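 PC-3 (DMEM) and DU-145 (RPMI-1640) cells, with 10% heat-inactivated FBS, are seeded at 3×10⁵ cells/well, cultured 24 h, then exposed to 0.5, 1, 2, 3 and 4 μM for 24 h at 37°C, 5% CO₂. DMSO is ≤0.002%. Viable cells are counted by trypan blue exclusion on a hemocytometer and expressed as % of DMSO control. IC50 is calculated. Mean ± SEM of three independent experiments.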

[26] = tested on: PC-3; assay: Induction of cell cycle arrest in human PC3 cells assessed as accumulation at G2/M phase at 1 uM after 24 hrs by propidium iodide staining-based flow cytometry (reference value: 28.3%); type: functional
[27] = tested on: PC-3; assay: Growth inhibition of human PC3 cells assessed as loss of cell viability after 24 hrs by trypan blue exclusion assay; type: functional, cell-based; method in brief: as §4
[28] = molecular target: Wee1-like protein kinase (Homo sapiens) (UniProt P30291); assay: Induction of Wee1 phosphorylation at Ser642 in human PC3 cells at 1 uM after 12 to 24 hrs by Western blotting analysis; type: cell-based; settings: PC-3; method in brief: as §3
Wee1-like protein kinase (Homo sapiens), sequence (P30291 whole entry, looked up): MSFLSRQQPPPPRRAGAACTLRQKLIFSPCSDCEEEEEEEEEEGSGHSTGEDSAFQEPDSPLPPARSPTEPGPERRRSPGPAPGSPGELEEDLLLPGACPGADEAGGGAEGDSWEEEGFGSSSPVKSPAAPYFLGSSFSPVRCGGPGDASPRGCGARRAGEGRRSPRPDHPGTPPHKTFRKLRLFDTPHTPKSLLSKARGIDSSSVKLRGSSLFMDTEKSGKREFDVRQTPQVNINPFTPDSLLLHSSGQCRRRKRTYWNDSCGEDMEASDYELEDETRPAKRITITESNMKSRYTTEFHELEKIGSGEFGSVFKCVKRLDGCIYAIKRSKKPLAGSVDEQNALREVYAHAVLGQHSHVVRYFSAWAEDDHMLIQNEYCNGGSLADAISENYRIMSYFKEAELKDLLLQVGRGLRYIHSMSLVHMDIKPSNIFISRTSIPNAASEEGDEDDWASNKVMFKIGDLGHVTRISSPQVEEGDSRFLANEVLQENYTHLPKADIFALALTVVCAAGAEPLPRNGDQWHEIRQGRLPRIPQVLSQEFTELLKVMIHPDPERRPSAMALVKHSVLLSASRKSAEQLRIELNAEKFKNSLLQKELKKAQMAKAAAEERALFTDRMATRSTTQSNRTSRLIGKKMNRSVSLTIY

[29] = molecular target: Cyclin-dependent kinase 1 (Homo sapiens) (UniProt P06493); assay: Reduction in CDC2 phosphorylation at Tyr15 in human PC3 cells at 1 uM after 12 to 24 hrs by Western blotting analysis; type: cell-based; settings: PC-3; method in brief: as §3
[30] = tested on: PC-3; assay: Upregulation of p21 mRNA expression in human PC3 cells at IC50 after 12 to 48 hrs by SYBR green staining-based RT-PCR analysis; type: functional, cell-based

- inhibition [3]: tde
- Activity [8]: Active
- Activity [11]: inactive
- Activity [12]: inactive
- Activity [13]: Active
- Activity [14]: Active
- Activity [15]: Active
- Activity [17]: Active
- Activity [28]: Active
- Activity [29]: Active
Structure (SMILES): CC1=C(CO)C(=O)O[C@@H]([C@@H](C)[C@H]2CC[C@H]3[C@@H]4C[C@H]5O[C@]56[C@@H](O)C=CC(=O)[C@]6(C)[C@H]4CC[C@]23C)C1 [WITHAFERIN A]
- Activity [1]: Active
- Activity [2]: Active
- Activity [4]: Active
- Activity [5]: Active
- Activity [6]: Active
- Activity [7]: Active
- Activity [9]: Active
- Activity [10]: inactive
- Activity [16]: Active
- Activity [18]: Active
- Activity [19]: Active
- Activity [20]: Active
- Activity [21]: Active
- Activity [22]: 24.75%
- Activity [23]: 36.75%
- Activity [24]: 60.7%
- growth inhibition (GI) [25]: Dose-dependent effect
- Activity [26]: 62.7%
- growth inhibition (GI) [27]: Dose-dependent effect
- Activity [30]: Active
